High-throughput results as filed in PubChem BioAssay.
FAS-TE inh – inhibitors of human fatty acid synthase thioesterase domain; recombinant FAS-TE, OMFH fluorogenic substrate, fluorescence endpoint; AID 602261; P49327; 360,000 tested, 0.67% active; inhibition, % at 15 µM;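 active = compounds whose normalised, plate-corrected inhibition of enzyme fluorescence in the single-dose primary screen is 50% or more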;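 note: 0% = DMSO with enzyme and 100% = substrate without enzyme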
SENP1 FRET inh – blocks the human SENP1 SUMO protease catalytic domain. Q9P0U3. recombinant SENP1 catalytic domain, CyPet-SUMO1-YPet FRET cleavage. inhibition, % at 10 µM. 360,000 tested, 0.21% active. AID 624204;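 active = inhibition at least 30% at 10 µM, raw YFP signal under a set limit, fluorescence ratio 0.5 to 1.5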;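 note: 0% = enzyme with DMSO and 100% = no enzyme wells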
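Assay system – human recombinant His6-tagged SENP1 catalytic domain enzyme · Input – SENP1 enzyme, 20 pM final · Buffer or medium – Tris pH 8 buffer plus EDTA, NaCl, BME, BSA, NP40, catalase · Schedule – 50 min reaction at room temperature · Technique – FRET read of cyan and yellow fluorescence · Control set – no-enzyme wells low, DMSO-plus-enzyme wells high control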
hiPSC survival – enhancers of human iPSC single-cell survival; hiPSC single-cell survival, ATPlite luminescence; 100% = ROCK inhibitor wells, 0% = DMSO; survival enhancement, % at 20 µM; 360,000 tested, 0.044% active; AID 602274; in the data active = survival enhancement above about 18%;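 note: cells exposed to compounds for 16 hours before the ATP read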
Cardio protect – myocardial damage modulation in H9c2 cells; AID 588492; protection from H2O2 cell death, % at 20 µM; H9c2 cardiomyocytes, H2O2 injury protection, ATPLite, 2 h; 360,000 tested, 0.63% active;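 active = compounds giving at least 50% protection of heart cells from peroxide-induced death in the single-dose screen, raw or plate-pattern-corrected value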;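 note: 0% = DMSO wells with peroxide and 100% = DMSO wells without peroxide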
Arr AP2 block – inhibitors of human beta-arrestin and AP2 interaction; 340,000 tested, 0.31% active; inhibition, % at 10 µM; FITC-arrestin peptide / GST-AP2 beads, flow cytometry; AP2 beta2 appendage carries R879A mutation; AID 504490;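 active = inhibition above a set limit, near 3 SD of compounds lacking own fluorescence, cut at about 54% in these data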;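 note: plate controls were DMSO wells for no effect and 5 µM unlabelled arrestin peptide for full effect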
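Material – GST-tagged AP2 beta2-adaptin appendage (R879A) on 4 µm glutathione beads · Probe or stimulus – fluorescein-tagged arrestin peptide at 50 nM final · Timing – 12 min plus 1 h, RT · Detection – bead flow cytometry, FITC channel · Read-out basis – inhibition as reduced fluorescein signal on beads, percent · Medium – PBS plus Tween 20 (0.05%) and BSA (0.1%)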
GRIN3A LBD mod – modulates the human NR3A ligand-binding domain | AID 1259313 | Tm shift relative to glycine control, % at 25 µM | NR3A LBD differential scanning fluorimetry, Tm shift; 0% = protein alone, 100% = glycine-bound protein | 340,000 tested, 2.5% active;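 active = melting temperature shift of at least 10% of the positive control shift, at one fixed dose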
Active calls of the source: *; / = no result given. An excerpt weighted towards active compounds, which were near 4% of everything screened.

SMILES	FAS-TE inh	SENP1 FRET inh	hiPSC survival	Cardio protect	Arr AP2 block	GRIN3A LBD mod
COc1ccc(-c2nnn(Cc3ccccc3)n2)cc1	20	2	-1	-8	-2	0
O=C(NCc1cccc(C(F)(F)F)c1)C1C(=O)Nc2ccccc2C(=O)N1Cc1ccccc1 (configuration not stated)	/	6	/	/	/	/
Cc1ccc(NC(=O)c2cccc(C(=O)Nc3ccc(C)cc3C(=O)O)c2)c(C(=O)O)c1	-6	4	0	8	10	25*
O=C(Nc1ccc2ccccc2c1)c1cn(-c2ccccc2)nc1-c1cccs1	30	0	-2	-6	-1	25*
O=CNn1cnc2c(oc3nc(-c4ccccc4)cc(-c4ccco4)c32)c1=O	-62	2	-1	-1	7	29*
Cc1ccccc1OCC(=O)N/N=C/c1cccc2cccnc12	1	1	0	40	1	3
CN(CC(=O)Nc1ccccc1Br)C(=O)CCc1nc2ccccc2c(=O)[nH]1	-4	1	0	73*	16	1
CCOC(=O)c1cn(Cc2ccccc2)c2cc(C)nn2c1=O	-6	-3	-1	0	-1	11*
COC(=O)C1(C(=O)OC)C/C=C\CCN(S(=O)(=O)c2ccccc2[N+](=O)[O-])CC1	2	2	0	/	/	/
CCOC(=O)[C@]12CCC=C1N(Cc1ccc(Cl)cc1Cl)C(=O)[C@H](CC(=O)N1CCSCC1)C2	12	2	2	/	/	/
CS(=O)(=O)Nc1cccc(NC(=O)c2cccc3c(-c4cccc(C(N)=O)c4)coc23)c1	-6	-1	0	54*	/	/
COc1ccc2c(c1OC)C(=O)OC2Nc1ccccn1 (configuration not stated)	-5	2	2	1	0	0
Cc1ccc(NC(=S)NCCC2=CCCCC2)cc1	14	0	0	-10	6	-7
Cc1cccc(C)c1NC(=O)C1(C)CSCC(=O)N1Cc1cccs1 (configuration not stated)	/	-1	/	/	/	/
CC(=O)c1cccc(NC(=S)NC(=O)c2ccc(C)cc2)c1	15	0	-1	-21	11	1
CC(C)NC(=O)C1(C)CCN1CCC(=O)c1ccccc1 (configuration not stated)	-12	1	2	0	/	/
Nc1nc2ccccc2n1S(=O)(=O)c1ccccc1	-5	1	4	-6	/	/
CCC(CC)NC(=O)c1ccc2nc[nH]c2c1	-10	1	6	8	2	18*
COc1cc2c(cc1NC(=O)/C=C/c1cc(OC)c(OC)c(OC)c1)oc1ccccc12	33	-5	-2	37	10	27*
COc1ccc(CN2C(=O)C(CC(=O)NCC3CCCCC3)CC(C(=O)N(C)C)=C2C)cc1 (configuration not stated)	-7	2	2	-4	/	/
O=C(N/N=C/c1ccc(Cl)cc1)Nc1ccccc1	18	1	1	-4	-2	13*
Cc1ccc(OCCSc2nc3ccccc3n2CCC(=O)O)c(C(C)C)c1	-1	3	0	2	/	/
O=C(NC(NC(=S)Nc1c(Cl)cc(Cl)cc1Cl)C(Cl)(Cl)Cl)OCc1ccccc1 (configuration not stated)	16	-1	1	-13	-8	21*
COc1cc(/C=C2\SC(=S)N(NC(=O)c3ccccc3O)C2=O)ccc1O	-2	59*	0	3	1	11*
COc1ccc(S(=O)(=O)N2CCN(C(=O)c3cccc(S(=O)(=O)N4CCCC4)c3)CC2)cc1	-2	0	0	-2	/	/
COC(=O)[C@]12CCCCC=C1N(CCc1ccc(OC)c(OC)c1)C(=O)[C@H](CC(=O)N1CCOCC1)C2	/	5	/	/	/	/
COc1ccc(Nc2nc(-c3ccccc3)nc3ccccc23)cc1S(=O)(=O)N1CCOCC1	48	-1	1	46	5	11*
